From ChEMBL document CHEMBL1159121, “Synthesis, in vitro structure-activity relationship, and in vivo studies of 2-arylthiazolidine-4-carboxylic acid amides as anticancer agents” (Bioorg Med Chem, 2010)

Key:
[1] = system: A-375; assay: Antitumor activity against human A375 cells xenografted in athymic nude mouse assessed as tumor growth inhibition at 60 mg/kg, ip once daily administered 7 days after inoculation for 22 days; assay type: functional; parameters: scale not given: the % may be the effect or the level left; settings: route intraperitoneal
How it was run: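 Male athymic nude mice, 4–5 weeks old, injected subcutaneously in the right flank with A375 cells (5 × 10^7/mL, 100 μL, 1:1 Matrigel). Grouped at about 150 mm3 (~day 7), n = 8. DTIC in saline given ip once daily. Caliper volume a×b²×0.5 measured twice weekly; % reduction 100×[(T–T0)/(C–C0)] at day 22. Body weight monitored.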

[2] = Toxicity in mouse assessed as maximum tolerated dose; assay type: organism-based; settings: in vivo
How it was run: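 Tolerability was determined in ICR mice, with the compound formulated in a co-solvent of 80% Tween 80 and 20% Captex 200.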

[3] = system: T47D; assay: Growth inhibition of human T47D cells; assay type: functional

## CCCCCCCCCCCCCCCCNC(=O)[C@@H]1CSC(c2ccc(NC(C)=O)cc2)N1 (mixture of isomers)
[1]
  Activity: 42%
[2]
  MTD: 42 mg/kg
[3]
  GI50: 240 nM
  TGI: 530 nM
[3]; read-out: LC50 (the source's name)
  CC50: 2300 nM
